Screen size: about 2,500 compounds; about 460 (18%) were called active. The list is a sample of the results. Unmarked numbers belong to inactive results.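 Rule for the calls: active = mean activation above a cutoff of low control average plus 3 SD from the earlier screen (cut at about 12% in these data); inactive = the rest.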
Test: compound fluorescence interference without thin filaments, confirmation, artefact control for cardiac RTF calcium sensitizer project, biochemical (AID 504382)
Conditions: IANBD fluorescence interference counterscreen, buffer, EC20 Ca2+; at 7.2 µM; stronger effect = higher value; scaled: EC20 calcium 0, EC100 calcium 100
How it was run: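 timing = compound incubation 15 min at 25 °C before fluorescence reading | technique = fluorescence at 480 nm excitation, 540 nm emission | evaluation = interference relative to controls | replication = triplicate wells per compound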

| Structure (SMILES) | fluorescence artifact activation |
| --- | --- |
| Cc1cc(C)c(NC(=S)N(C)C)c(C)c1 | 31.3% (active) |
| CCOc1c2ccc(C(=O)NCCc3cccs3)cc2nn1CC | 0.58% |
| O=C(O)C1CCC(CNCc2ccccc2Cl)CC1 (stereo not given) | 0.76% |
| O=C(NCc1cccc(C(F)(F)F)c1)c1cccc(S(=O)(=O)NCc2ccccc2)c1 | 0.02% |
| CCCOc1ccc(Cn2c(=O)oc3ccc(C)cc32)cc1OC | 6.44% |
| COc1ccc(S(=O)(=O)N2CN(Cc3ccco3)c3nc4ccccc4nc32)cc1 | 37.3% (active) |
| COc1cccc(/C=N/Nc2nnc(C)n2N)c1O | 0.12% |
| CSc1cccc(NC(=O)c2ccc(Cl)nc2)c1 | -0.04% |
| Cc1ccc(C)c(C2=NNC(=O)CC2)c1 | 0.16% |
| COC(=O)CCC(=O)OC1(C)C(=O)C2=CN(Cc3ccc(OC)cc3)C(c3ccc(OC)cc3)=CC2=C(Br)C1=O (stereo not given) | -0.01% |
| CCOC(=O)c1c(-c2ccccc2Cl)csc1NC(=O)c1cc(S(=O)(=O)N2CCOCC2)ccc1C | -0.04% |
| Cc1ccc(/C=C2\CCC3=C2OC(N)=C(C#N)C3c2ccc(C)cc2)cc1 (stereo not given) | 0.12% |
| FC(F)(F)c1cccc(-c2nc(COc3ccc(Cl)cc3Cl)no2)c1 | 2280% (active) |
| CCN1CCc2c(sc(NC(=O)c3ccc(S(=O)(=O)N(C)c4ccccc4)cc3)c2C(=O)NC)C1 | 0.31% |
| COc1ccc(/C=C/c2nc3sc4c(c3c(=O)o2)CCC4)cc1 | 121% (active) |
| Nc1ccc2c(O)cc(S(=O)(=O)O)cc2c1 | 0.19% |
| COc1ccc(NC(=O)Nc2cccnc2)c(OC)c1 | 0.16% |
| Nc1c(C(=O)C2CC2)sc2nc(-c3ccccc3)cc(C(F)(F)F)c12 | 8.48% |
| CCOc1ccc2cc(/C=C/C(=O)c3ccco3)c(Cl)nc2c1 | 0.34% |
| O=C(NCc1ccco1)/C(=C\c1ccco1)NC(=O)c1ccc(Br)o1 | 24.4% (active) |

| Structure (SMILES) | fluorescence artifact activation |
| --- | --- |
| Cc1cc(NC(=O)CCC(=O)N(CCC(C)C)C(C(=O)NC2CCCC2)c2cccnc2)no1 (stereo not given) | 0% |
| CN(C)c1ccc(/C=C2\C(=N)N3N=C(CC(=O)N4CCCCC4)SC3=NC2=O)cc1 | 11.2% |
| Cc1c(O)ccc(/C(Cc2ccc3ccccc3n2)=N\N)c1O | -0.02% |
| COc1cccc(F)c1C(=O)NC(=O)Nc1ccc2nc(C)oc2c1 | 42.8% (active) |
| CCc1ccc(C(=O)Nc2cccnc2Oc2ccc(Cl)cc2)cc1 | 3.19% |
| CC1=C(C(=O)N(C)C)C(c2ccc(C)s2)NC(=S)N1 (stereo not given) | 0.26% |
| S=C(Nc1ccc(N2CCOCC2)cc1)Nc1ccc2nc(-c3ccco3)c(-c3ccco3)nc2c1 | 8.46% |
| O=C(NCc1ccccc1)C1(c2cccc(F)c2)CCCC1 | 0.26% |
| CCOC(=O)c1ccc(N2C(=O)C3C(C2=O)C(C(=O)c2ccc(Cl)cc2)N2CCCC32)cc1 (stereo not given) | 1.5% |
| CCCC(=O)NCCCc1nc2ccccc2n1C | 43.2% (active) |
| O=C1S/C(=C\c2ccc(N3CCOCC3)o2)C(=O)N1Cc1c(F)cccc1Cl | 226% (active) |
| O=c1c(/C=C(\O)c2ccc(F)cc2)nc2ccccc2n1-c1ccccc1 | 0.04% |
| O=C(N/N=C/c1sc2ccccc2c1O)c1ccccc1 | 9.97% |
| COc1cc(OC)cc(-c2c(-c3cccs3)c3cc(-c4ccc(SC)cc4)ccc3n2C)c1 | 5.67% |
| O=C(CNC(=O)C12CC3CC(CC(C3)C1)C2)OCC(=O)N1CCCCC1 | 0.38% |
| OC(CNCC1CCCO1)Cn1c2ccc(Br)cc2c2cc(Br)ccc21 (stereo not given) | 12.3% (active) |
| CCCCOC(=O)Cn1c2ccc(OC)cc2c2nc3ccccc3nc21 | 0.92% |
| O=C(O)c1ccccc1-c1ccc(/C=C/c2cc(C(F)(F)F)[nH]c(=O)n2)o1 | 0.16% |
| CCCCCCNC(=O)C(C#N)c1nc2ccccc2nc1N1CCCC1 (stereo not given) | 0.17% |
| Cc1cccc(N2CCN(C(=O)Cn3nc(Cc4ccncc4)c4ccccc4c3=O)CC2)c1C | 4.88% |

| Structure (SMILES) | fluorescence artifact activation |
| --- | --- |
| COc1ccc(N/C=C2\C(=O)CCc3c2oc2cc(Cl)c(O)c(Cl)c32)cc1 | 12.7% (active) |
| COc1ccc(-c2cc(C(F)(F)F)c3c(N)c(C(=O)NCCSC)sc3n2)cc1 | 0.08% |
| O=C(CCc1nc2sc3c(c2c(=O)[nH]1)CCCC3)Nc1ccccc1Cl | 31.9% (active) |
| CCN(CC)c1ccc2cc(C=O)c(=O)oc2c1 | 5.57% |
| O=C(Cc1ccc(Cl)cc1)NNS(=O)(=O)c1ccc([N+](=O)[O-])cc1 | 83% (active) |
| N#Cc1cccc(NC(=O)CSc2ccc3c4c(cccc24)C(=O)c2ccccc2-3)c1 | 0.19% |
| CN1CCC/C1=C/C=C1\SC(=S)NC1=O | 0.02% |
| O=C(O)c1cc(-c2ccc(/C=C3/SC(=S)N(Cc4ccccc4)C3=O)o2)ccc1Cl | 0.02% |
| COc1cccc(CNC(=O)CN(C)S(=O)(=O)c2ccc3c(c2)c(=O)n(C)c(=O)n3C)c1 | 0.24% |
| N#C/C(=C\c1ccc(N2CCOCC2)o1)C(=O)NC1CCCCC1 | 10.5% |
| Cc1ccc2c(CN3CCCc4ccccc43)cc(=O)oc2c1C | -0.04% |
| Oc1[nH]c2ccccc2c1N=Nc1ccc(F)cc1 | 34.1% (active) |
| CCC(/C=C1\Oc2ccc(OC)cc2N1C)=C\c1sc2ccccc2[n+]1CCCS(=O)(=O)[O-] | 4.9% |
| O=C(O)CCC(=O)NNC(=O)c1ccc(-c2ccccc2)cc1 | 49% (active) |
| C#CCN1C(=O)S/C(=C/C=C/c2ccc(N(C)C)cc2)C1=O | 0.36% |
| O=C(N/N=C/c1cc([N+](=O)[O-])ccc1N1CCNCC1)c1ccc([N+](=O)[O-])cc1 | 5.53% |
| C#Cc1ccc([C@@H]2C=C(C(=O)OCC=C)O[C@H](OCCCCO)C2)cc1 | 0.21% |
| CCN1C(=O)[C@@H]2[C@@H](c3ccc(-c4cccc(Cl)c4)cc3)N3CCC[C@@]3(C(=O)OC)[C@@H]2C1=O | 0.02% |
| COC(=O)C1=C(O)/C(=C\c2ccc(CNS(=O)(=O)c3ccc(Cl)cc3)o2)N=C1C | 0.18% |
| CCN(CC(=O)Nc1c(F)cccc1F)C(=O)CNC(=O)COc1ccccc1 | -0.06% |

Source: PubChem BioAssay AID504382 (The Scripps Research Institute Molecular Screening Center, 2011)
